Assay results published in PubChem BioAssay AID1242 (PCMD, 2008).
Among all 120,000 compounds or so, about 20 (0.02%) were called active.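 The calls were made as follows: active = inhibition above 30.3% in the primary screen of four-compound pools, then above 30% when the compound was retested; inconclusive = passed the primary limit but could not be retested; inactive = the rest.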 The sample as a whole holds a higher share of actives than the screen did.

Assay: Candida albicans biofilm persister killing – 4-compound mixtures, primary screen (AID 1242);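 also: compounds exposed to preformed 24 h biofilms for 48 h; 0% = untreated biofilm control and 100% = clotrimazole plus chlorhexidine kill blank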
Conditions: C. albicans biofilm persisters + clotrimazole, fluorescence viability, primary screen in compound mixtures, stronger effect = higher value
Outline: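 Incubation: 24 h biofilm formation, then 48 h compound exposure, 37 °C | Material: C. albicans biofilms | Buffer or medium: RPMI/MOPS medium, pH 7.0 | Measured by: 2-h Alamar Blue fluorescence, 535/590 nm excitation/emission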

[1] = measured here: individual compound retest, at 61 µM

## CCOC(=O)CN/C=C(\C#N)c1ccc(F)cc1
At 7.6 µM unless noted
  inhibition: 12.8% (inactive)

## O=C(Nc1ccc(Cl)cc1)/C(=C1\CCCN1)[N+](=O)[O-]
At 7.6 µM unless noted
  inhibition: 18.1% (inactive)

## O=C(CSc1nnc(SCc2ccc(F)cc2)s1)Nc1ccc(C(=O)O)cc1
At 7.6 µM unless noted
  inhibition: 12.3% (inactive)

## COC(=O)c1nn(-c2cccc(Cl)c2)ccc1=O
At 7.6 µM unless noted
  inhibition: 12.6% (inactive)

## CCOC(=O)CCNC(=O)N1CCCC(C(=O)c2ccccc2SC)C1 (centres undefined)
At 7.6 µM unless noted
  inhibition: 27% (inactive)

## CN1C=CC=C/C1=C1\SC(=S)N(Cc2ccccc2)C1=O
At 7.6 µM unless noted
  inhibition: 20.5% (inactive)

## COCCN1C2=C(COC(C)(C)C2)C(=S)NC1c1ccccc1 (centres undefined)
At 7.6 µM unless noted
  inhibition: 14% (inactive)

## CC(=O)NCC(=O)N1CCCC(C(=O)c2ccc3c4c(cccc24)CC3)C1 (centres undefined)
At 7.6 µM unless noted
  inhibition: 0.67% (inactive)

## CC(=O)NC(NC(=S)Nc1c(C)n(C)n(-c2ccccc2)c1=O)C(Cl)(Cl)Cl (centres undefined)
At 7.6 µM unless noted
  inhibition: 12% (inactive)

## COc1ccc(/C=C/CN2CCCC(C(=O)c3cc(F)ccc3F)C2)cc1 (centres undefined)
At 7.6 µM unless noted
  inhibition: 8.39% (inactive)

## C/C=N/N(c1ccccc1)c1ccccc1
At 7.6 µM unless noted
  inhibition: 26.1% (inactive)

## O=C(Nc1ccccc1C(=O)O)c1cc(S(=O)(=O)N2CCCCC2)cs1
At 7.6 µM unless noted
  inhibition: -7.15% (inactive)

## O=C(Nc1ccc(S(=O)(=O)Nc2nccs2)cc1)c1cc(=O)[nH]c2ccccc12
At 7.6 µM unless noted
  inhibition: 21.7% (inactive)

## O=C(Cc1ccc(Cl)cc1)NCc1nc(-c2ccccc2)no1
At 7.6 µM unless noted
  inhibition: 11.6% (inactive)

## COC(=O)C1=C(C(=O)OC)C(c2cc([N+](=O)[O-])ccc2O)c2sc(=O)[nH]c2S1 (centres undefined)
At 7.6 µM unless noted
  inhibition: 12.9% (inactive)

## COc1ccc(C2CC(c3cccs3)=NN2C(=O)CSc2nnc(N)s2)cc1OC (centres undefined)
At 7.6 µM unless noted
  inhibition: 2.04% (inactive)

## Cc1ccc(Cl)cc1NC(=O)COC(=O)CC(C)(C)C
At 7.6 µM unless noted
  inhibition: 18.1% (inactive)

## CC(C)(C)OC(=O)NCCCCCC(=O)N/N=C/c1coc2ccccc2c1=O
At 7.6 µM unless noted
  inhibition: 21.8% (inactive)

## CCC(C)(C)NC(=O)CN(Cc1cccs1)C(=O)CNS(=O)(=O)c1ccc(F)cc1
At 7.6 µM unless noted
  inhibition: 7.21% (inactive)

## COc1cccc2c(N/N=C/c3ccco3)cc(C)nc12
At 7.6 µM unless noted
  inhibition: 8.66% (inactive)

## COc1cccc(C2Nc3cccc4cccc(c34)N2)c1
At 7.6 µM unless noted
  inhibition: 25.2% (inactive)

## O=C(NC1CCCCC1)c1cc(C2CC2)on1
At 7.6 µM unless noted
  inhibition: 7.38% (inactive)

## CCCCC(NC(=O)c1cccc(Br)c1)C(=O)O (centres undefined)
At 7.6 µM unless noted
  inhibition: 22.6% (inactive)

## CCOC(=O)c1cc(-c2ccc(F)cc2)n(CC(=O)NCc2ccccn2)c1C
At 7.6 µM unless noted
  inhibition: 14% (inactive)

## CCN1/C(=C/c2ccc3ccc(C)cc3[n+]2CC)Sc2ccccc21
At 7.6 µM unless noted
  inhibition: 9.78% (inactive)

## CCC(=O)/C=C1\Sc2ccccc2N1CC
At 7.6 µM unless noted
  inhibition: 17% (inactive)

## CCN1/C(=C\c2ccc3ccccc3[n+]2CC)Sc2cc(C)ccc21
At 7.6 µM
  inhibition: 31.3% (active)
[1]
  inhibition: 72.3%

## C#CCNc1ccc(C(=O)OCC)cc1
At 7.6 µM unless noted
  inhibition: 15.4% (inactive)

## CC1CC(C)CN(CCC(=O)Nc2ccc3c(c2)CCC3)C1 (centres undefined)
At 7.6 µM unless noted
  inhibition: 16.6% (inactive)

## C=CCN1CC(C)/C(=N\O)CC1C (centres undefined)
At 7.6 µM unless noted
  inhibition: 26.7% (inactive)

## O=C(NCCCN1CCOCC1)c1ccccc1NS(=O)(=O)c1ccc(Br)cc1
At 7.6 µM unless noted
  inhibition: 20.1% (inactive)

## CC(OC(=O)c1ccccc1OCc1ccc(Cl)cc1)C(N)=O (centres undefined)
At 7.6 µM unless noted
  inhibition: 9.56% (inactive)

## COc1ccc(NC(=O)CSc2nc(C)cs2)cc1
At 7.6 µM unless noted
  inhibition: -9.15% (inactive)

## Cc1ccc2cc(/C=N/NC(=O)[C@@H]3CCCN3)c(Cl)nc2c1
At 7.6 µM
  inhibition: 36% (inactive)
[1]
  inhibition: -44.1%

## COc1ccc(C(=O)N/N=C(\C)CC(=O)Nc2ccc(Cl)cn2)cc1
At 7.6 µM unless noted
  inhibition: 14.5% (inactive)

## CC(C)Cc1nc(Cl)c(C#N)c2c1CCC2
At 7.6 µM unless noted
  inhibition: 20.6% (inactive)

## Cc1nc(N)[nH]c(=O)c1Oc1cccc(C(F)(F)F)c1
At 7.6 µM unless noted
  inhibition: 25.2% (inactive)

## CCn1ccnc1CN1CCCC(C(=O)c2ccc3c4c(cccc24)CC3)C1 (centres undefined)
At 7.6 µM unless noted
  inhibition: 13.8% (inactive)

## CC(=O)Nc1ccc(S(=O)(=O)Nc2nccc(/C=C/c3ccccc3F)n2)cc1
At 7.6 µM unless noted
  inhibition: 25.1% (inactive)

## COc1ccc(CCNC(=O)C(=O)NCc2ccccc2C)cc1OC
At 7.6 µM unless noted
  inhibition: 25.3% (inactive)

## COCCNc1nc(-c2ccccc2)nc2c1oc1ccccc12
At 7.6 µM unless noted
  inhibition: 17.2% (inactive)

## O=C(NCC1CCCO1)c1ccccc1-c1nc(-c2ccccc2Cl)no1 (centres undefined)
At 7.6 µM unless noted
  inhibition: 16.1% (inactive)

## Cc1cc(NC(=O)CSCc2ccccc2C)no1
At 7.6 µM unless noted
  inhibition: 13.5% (inactive)

## O=C(NCCCN1CCOCC1)c1ccc([N+](=O)[O-])cc1[N+](=O)[O-]
At 7.6 µM unless noted
  inhibition: 15.2% (inactive)

## O=C(NCCN1CCOCC1)Nc1cccc(Cl)c1
At 7.6 µM unless noted
  inhibition: 20.6% (inactive)

## O=C(CCC(=O)N1CCCC1)Nc1ccc([N+](=O)[O-])cc1
At 7.6 µM unless noted
  inhibition: 11.9% (inactive)

## COc1ccc(Cn2c(O)c(/C=C3/C=CC=N3)c(=O)[nH]c2=O)cc1
At 7.6 µM unless noted
  inhibition: 11.9% (inactive)
